Compound activity: PubChem, several laboratories
Lmaj promast – Leishmania major promastigote growth inhibition, primary screen. inhibition, % at 10 µM. Leishmania major promastigotes, resazurin fluorescence viability. actives 9% (n = 200,000). AID 1063, 2008;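 also: promastigotes grown with compound for 44 hours at 28 °C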
Arbovirus inh – antivirals against arbovirus infection, primary screen, cell-based, full library, 10K replicate subset. arbovirus infection cell-based antiviral screen. inhibition, % at 10 µM. actives 0.37% (n = 200,000); in the data active = inhibition above about 30%
Wee1 stabilizer – Wee1 degradation inhibitors, primary screen, cell-based, HeLa, Wee1K328M-luciferase, luminescence; Wee1-like protein kinase (Homo sapiens), P30291; HeLa Luc-Wee1K328M stability; 100% = proteasome inhibitor MG132 effect; reporter increase, % at 5 µM; actives 1.2% (n = 220,000); AID 1321, 2008;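 active = activation above the mean of all tested compounds plus 3 SD, set per screening run, cut at about 8.8% in these data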;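 also: cells exposed to compound for 20 h before luminescence read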
Target sequence (P30291 whole entry K328M): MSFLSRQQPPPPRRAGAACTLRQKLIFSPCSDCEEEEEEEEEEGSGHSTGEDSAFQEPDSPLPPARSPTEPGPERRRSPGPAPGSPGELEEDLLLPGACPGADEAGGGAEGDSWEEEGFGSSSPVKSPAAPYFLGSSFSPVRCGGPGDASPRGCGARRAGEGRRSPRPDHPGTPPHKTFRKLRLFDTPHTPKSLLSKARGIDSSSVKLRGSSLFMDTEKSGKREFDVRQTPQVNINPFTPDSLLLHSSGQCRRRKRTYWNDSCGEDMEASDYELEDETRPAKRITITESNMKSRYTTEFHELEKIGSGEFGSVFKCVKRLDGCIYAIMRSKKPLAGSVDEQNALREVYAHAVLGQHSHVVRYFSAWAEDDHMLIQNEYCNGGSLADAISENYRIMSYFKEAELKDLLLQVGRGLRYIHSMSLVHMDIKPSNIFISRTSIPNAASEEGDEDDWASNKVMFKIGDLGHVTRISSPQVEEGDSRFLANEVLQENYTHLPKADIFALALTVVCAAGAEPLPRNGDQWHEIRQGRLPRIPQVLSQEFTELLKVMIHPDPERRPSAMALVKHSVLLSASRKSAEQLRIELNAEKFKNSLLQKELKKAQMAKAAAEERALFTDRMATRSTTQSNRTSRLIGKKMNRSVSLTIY
CHOP inhibitor – inhibitors of CHOP promoter induction, primary screen, cell-based, unfolded protein response, luciferase reporter; CHO-K1 CHOP-promoter luciferase, tunicamycin-induced, 15-18 h; inhibition, % at 10 µM; actives 3.8% (n = 220,000);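 active = compounds that reduced the stress-induced luciferase reporter signal by more than about 70% of percent inhibition, limit read from the data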
Rad51 HR inh – human RAD51 strand exchange inhibitors, primary screen, biochemical, fluorescence | hRad51 DNA strand exchange, fluorescence dequenching | inhibition, % at 10 µM | AID 1385, 2008 | DNA repair protein RAD51 homolog 1 (Homo sapiens), Q06609 | actives 0.085% (n = 200,000);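 active = inhibition above 40% at the single screening dose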
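Test system: preformed human Rad51 ssDNA filaments. Compound dosing: single dose, 10 µM final compound. Incubation: filaments 15 min 37 °C, then compound 30 min. Technique: FRET fluorescence dequenching, excitation 485 nm, emission 520 nm. Read-out basis: percent inhibition from fluorescence, normalised to plate control and blank means. Benchmarks: plate controls and plate blanks.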
PKD1 kinase inh – inhibitors of human PKD1 kinase, biochemical, fluorescence polarization; Serine/threonine-protein kinase D1 (Homo sapiens), Q15139; PKD1 kinase fluorescence polarization assay; inhibition, % (concentration not given with the values); actives 0.056% (n = 200,000)
Numbers stand for hits; - = inactive; . = not tested or not shown. A selection: hits, their analogues and other compounds. The true share with any hit is near 12%. Rule as the data show it, unless noted: active = inhibition above about 50%; inactive = the rest.

SMILES | Lmaj promast | Arbovirus inh | Wee1 stabilizer | CHOP inhibitor | Rad51 HR inh | PKD1 kinase inh
Cc1cc(-n2cccn2)ccc1CN1CCN(CC(C)C)C(CCO)C1 (stereo unspecified) | . | . | - | - | - | .
CC(C)CN=c1cc(-c2ccccc2)oc2ccc(Cl)cc12 | - | - | - | - | - | -
Fc1cccc(Nc2nc3ccccc3n3nnnc23)c1 | - | - | - | 87 | - | -
COCCNCC(=O)Nc1nc(C)cs1 | - | - | - | - | - | -
Cc1ccc(N(CC(=O)NC2CCC(C)CC2)S(=O)(=O)c2cccnc2)cc1 (stereo unspecified) | 67 | - | - | - | - | -
COc1ccccc1/C=C(/C#N)C(=O)O | . | . | - | - | . | .
O=C1C(C2=NC(C(=O)O)C3C(=O)N(c4ccccc4)C(=O)C23)=C(O)c2ccccc21 (stereo unspecified) | - | - | - | - | - | -
Cc1cc(/C=C2\C(=N)N3C(SCc4ccccc4)=NSC3=NC2=O)c(C)n1Cc1ccccc1 | - | - | - | 87.6 | - | -
C=CCN(CC(=O)O)S(=O)(=O)c1ccccc1C(F)(F)F | - | - | - | - | - | -
COc1ccc(COc2cc(-c3cccc(OC)c3)nc3ccc(NC(=O)c4cccnc4)cc23)cc1 | 100 | - | - | - | - | -
CC(=C/c1ccco1)/C=N/NC(=O)c1nnn(-c2nonc2N)c1CN(C)C | - | - | - | - | - | -
Cc1c(C(=O)NCc2ccccc2)c(-c2ccccc2)nn1-c1ccccc1 | 86 | - | - | - | - | -
COc1ccc(CC(=O)Nc2nn(C)c3nc4c(C)cccc4cc23)cc1 | . | . | - | 80.6 | - | .
O=C(N/N=C/c1ccc(F)cc1)c1cc(-c2ccco2)nc2ccccc12 | - | - | - | - | . | -
O=C(N=Nc1c(O)[nH]c2ccc([N+](=O)[O-])cc12)c1ccccc1[N+](=O)[O-] | . | . | - | - | - | .
Cc1ccc(C(=O)NNC(=S)NC(=O)c2ccc(Cl)cc2)cc1 | 64 | - | - | 94 | . | -
COc1ccc(N2C(=O)CSC23C(=O)N2c4c(cccc43)C(C)=CC2(C)C)cc1 (stereo unspecified) | 100 | - | - | 75 | - | -
Cc1cc(C)nc(-n2nc(C)c(Sc3ccc(F)cc3)c2N)n1 | 97 | - | - | - | - | -
Cc1cccc(CN2CCN(Cc3nc4c(s3)CCCC4)CC2CCO)n1 (stereo unspecified) | - | - | - | - | . | -
COc1ccccc1NC(=O)c1c(N=Cc2c(O)ccc3ccccc23)cnn1C | . | . | 9.0 | - | . | .
Cc1ccc(S(=O)(=O)c2c(CO)c(-c3ccccc3)nn2C)cc1 | - | - | - | - | - | -
CC(Nc1ccc(Br)cn1)c1cc(Cl)ccc1O (stereo unspecified) | 92.1 | - | - | 77.0 | . | -
COC(=O)c1cc2n(n1)CCN(Cc1ccc(F)cc1)C2=O | - | - | - | - | 46 | -
CSc1ncccc1C(=O)Nc1nnc(C2CC2)s1 | - | - | - | - | - | -
CC1=NN(C(=O)Cc2ccc([N+](=O)[O-])cc2)C(O)(c2ccccc2)C1 (stereo unspecified) | - | - | - | - | . | -
SMILES | Lmaj promast | Arbovirus inh | Wee1 stabilizer | CHOP inhibitor | Rad51 HR inh | PKD1 kinase inh
OCCCCNCc1ccc(OCc2ccc(Cl)cc2Cl)cc1 | 101 | - | - | - | - | -
Fc1ccc(NC(=S)N/N=C/c2cccc(Br)c2)c(F)c1 | - | - | - | 95 | - | -
Cc1nc2c(C#N)c(C)[nH]n2c(=O)c1Cc1ccccc1 | 87.4 | - | - | - | - | -
O=C(Nc1ccccc1)c1nnsc1S(=O)c1ccc(Cl)cc1 (stereo unspecified) | - | - | - | 75 | . | -
O=C(CN1CCC(Cc2ccccc2)CC1)N1CCc2ccccc2C1 | 79 | - | - | - | - | -
O=C(c1nc2ncccn2n1)N1CCN(c2ccccc2)CC1 | 89.8 | - | - | - | - | -
C=C(C)c1cccc(C(C)(C)NC(=O)NC(c2ccccc2)c2ccc(OC)cc2)c1 (stereo unspecified) | 98 | - | - | - | . | -
CCCCCN(C(=O)NC(=O)NCCCC)S(C)(=O)=O | - | - | - | - | - | -
CCCn1c(SCC(=O)c2c(C)[nH]c(C)c2C(=O)OCC)nc2ccccc21 | 64 | - | - | - | - | -
S=C(NCCC1=CCCCC1)NCc1ccco1 | - | - | - | - | . | -
Cc1ccn2cc(-c3cnoc3C)nc2c1 | - | - | - | - | - | -
Cc1cc(Cl)ccc1NC(=O)CCC(=O)N/N=C/c1cc([N+](=O)[O-])ccc1O | 92 | - | - | - | - | -
COc1ccc(C(=O)c2ccc(Cl)cc2)cc1 | - | - | - | - | - | -
O=C(c1ccc(CSc2nc3ccncc3[nH]2)cc1)N1CCCCC1 | - | - | - | - | . | -
O=C(CN1CCCCCCC1)N/N=C/c1ccccc1F | 52 | - | - | - | - | -
CC(=O)Nc1ccc(/C=N/Nc2nc3ccccc3[nH]2)cc1 | 100 | - | - | - | - | -
Cc1ccc(NC(=S)NCc2cccs2)cc1 | - | - | - | - | - | -
O=C(CSc1nnc(-c2ccc(Cl)cc2)n1Cc1ccco1)c1cccs1 | 80 | - | - | - | . | -
Cn1c(=O)[nH]c(=O)c2cc(C(=O)c3cc(F)ccc3O)cnc21 | - | - | 10.1 | - | - | -
CC1CCc2nc(NC(=O)Cc3cccs3)sc2C1 (stereo unspecified) | - | - | - | - | - | -
NC1CONC1=O (stereo unspecified) | . | . | . | - | . | .
CCOC(=O)c1ccc(-n2c(C)nc3c(cnn3-c3ccccc3Cl)c2=O)cc1 | - | - | - | - | - | -
C#CCOCCOCCOCCNc1nc(N2CCN(C(=O)[C@H](CCCCN)n3cc(C(N)CO)nn3)CC2)nc(N2CCN(C(=O)[C@H](CCCCN)n3cc(C(N)COC(=O)C(F)(F)F)nn3)CC2)n1 (stereo partly specified) | . | . | . | . | - | .
CC(C)C1OC(c2cccc(NC(=O)c3cccs3)c2)OCC1(C)C (stereo unspecified) | - | - | - | 79 | - | -
CC(NC(=S)N1CCN(c2ccccc2)CC1)c1ccccc1 (stereo unspecified) | . | . | - | - | - | .
CCc1ccc(-c2cc(C(=O)N/N=C/c3c[nH]c4ccccc34)[nH]n2)cc1 | - | - | - | 89.4 | - | -
N#C/C(=C\c1cccc(O)c1)C(=O)Nc1ccc2c(c1)OCCO2 | . | . | - | - | - | .
Cc1c(O)ccc(C(=O)CN2CCN(Cc3ccc4c(c3)OCO4)CC2)c1O | - | - | 11 | - | - | -
